This excerpt belongs to a sample that is enriched for hits.
Fibroblast inh = blocks proliferation of human lung fibroblasts. viability, % at 10 µM. LL 47 human lung fibroblast viability, ATP luminescence; stronger effect = lower value. 85,000 compounds, 1.1% hits. AID 719;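 active means viability at or below 50% in the single dose screen; inactive means viability above 50%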;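 further: compound exposure lasted 72 h before the ATP readout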
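Material: Human LL 47 lung fibroblast cells | Input: 1,150 cells/well | Buffer or medium: IMEM plus 15% FBS | Compound dosing: 0.1% DMSO in all compound wells | Times: Overnight cell rest, 72 h compound treatment at 37 °C | Signal: CellTiter-Glo luminescence measuring cellular ATP | Measure: % viability versus median cells-only luminescence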
HCT116 PTEN-null = suppresses growth of cells with PTEN deletion | HCT116 PTEN-null viability, CellTiter-Glo, 60 h; stronger effect = lower value | viability, % at 10 µM | 140,000 compounds, 1.2% hits;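 active means viability at or below a set limit, 4 SD under the median of all tested compounds, cut at about 3.7% in these data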;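 further: PTEN knockout HCT116 line with beta catenin targeted HCT116 as companion control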
HCT116 bCat-KO = beta-catenin-lacking colon tumor cell growth suppression; HCT116 beta-catenin knockout viability, CellTiter-Glo, 60 h; stronger effect = lower value; viability, % at 10 µM; 140,000 compounds, 1.5% hits; AID 818;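 active means viability at or under a set limit, the compound median less 4 SD, cut at about 6% in these data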
PTK2B oligo ant = antagonists of human Pyk2 oligomerization | Q14289 | Q293 cells, Pyk2 FERM NanoBiT luminescence; stronger effect = lower value | z-score (the deposit names both 25 µM and 10 µM) | 99,000 compounds, 0.83% hits;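 active means Z-score of -3 or lower, scaled per plate to the spread of control and sample wells; inactive means z-score above -3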;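 further: negative z-score means lost luminescence so less FERM oligomerization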
Target sequence (Q14289 whole entry, looked up): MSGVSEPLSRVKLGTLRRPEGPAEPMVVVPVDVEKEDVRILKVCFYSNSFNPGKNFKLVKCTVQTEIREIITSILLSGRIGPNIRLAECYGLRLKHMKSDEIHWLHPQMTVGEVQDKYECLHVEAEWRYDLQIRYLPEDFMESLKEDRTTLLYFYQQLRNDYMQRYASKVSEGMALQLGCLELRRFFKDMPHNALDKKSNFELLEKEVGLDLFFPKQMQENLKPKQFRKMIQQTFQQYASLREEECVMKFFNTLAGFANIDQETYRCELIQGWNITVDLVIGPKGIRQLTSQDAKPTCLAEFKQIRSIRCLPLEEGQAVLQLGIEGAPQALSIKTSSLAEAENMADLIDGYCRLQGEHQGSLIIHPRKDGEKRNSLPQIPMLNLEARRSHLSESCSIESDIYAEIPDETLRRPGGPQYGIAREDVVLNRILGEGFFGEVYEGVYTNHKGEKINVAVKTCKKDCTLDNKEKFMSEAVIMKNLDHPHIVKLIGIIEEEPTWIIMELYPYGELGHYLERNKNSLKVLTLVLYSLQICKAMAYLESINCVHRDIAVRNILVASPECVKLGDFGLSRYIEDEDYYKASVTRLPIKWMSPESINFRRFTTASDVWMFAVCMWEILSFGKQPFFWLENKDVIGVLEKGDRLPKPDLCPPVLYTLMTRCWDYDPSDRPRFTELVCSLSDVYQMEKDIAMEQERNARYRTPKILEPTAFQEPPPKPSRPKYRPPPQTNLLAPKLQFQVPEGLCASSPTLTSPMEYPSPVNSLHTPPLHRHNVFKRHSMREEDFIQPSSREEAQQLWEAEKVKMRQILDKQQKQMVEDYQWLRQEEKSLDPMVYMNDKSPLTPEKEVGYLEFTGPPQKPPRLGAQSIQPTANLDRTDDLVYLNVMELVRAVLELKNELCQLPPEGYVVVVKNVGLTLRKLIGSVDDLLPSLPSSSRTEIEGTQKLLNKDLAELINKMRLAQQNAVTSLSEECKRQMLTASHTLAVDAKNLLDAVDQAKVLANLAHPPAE
H69AR growth 86K = blocks growth of human H69AR lung tumor cells. 85,000 compounds, 6% hits. AID 598. viability, % at 10 µM. H69AR lung tumor viability, ATP luminescence, 72 h; stronger effect = lower value;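 active means viability at or below 40%; inactive means viability above 40%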;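 further: multidrug resistant small cell line overexpressing MRP-1 efflux transporter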
HUVEC inhibit = human endothelial cell proliferation inhibition; viability, % at 10 µM (by protocol); 86,000 compounds, 1.1% hits; AID 648; HUVEC proliferation, CellTiter-Glo luminescence, 72 h; stronger effect = lower value;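 active means viability at or below 30%; inactive means viability above 30%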
Hits are given with their value.

`O=C(/C(=C\c1ccccc1)c1nc2ccccc2[nH]1)c1ccc(Cl)cc1` gave HCT116 PTEN-null 1.9 and HCT116 bCat-KO 2.2.
For CC(C)CC(NC(=O)OC(C)(C)C)C(=O)NC(C(=O)NC(C)C(N)=O)C(C)C (stereo not drawn) the results were Fibroblast inh inactive, HCT116 PTEN-null inactive, HCT116 bCat-KO inactive, PTK2B oligo ant inactive, H69AR growth 86K inactive and HUVEC inhibit inactive.
`O=c1c2c3nc4ccccc4nc3n(Cc3ccccc3)c2ncn1Cc1ccco1` gave Fibroblast inh inactive, HCT116 PTEN-null inactive, HCT116 bCat-KO inactive, PTK2B oligo ant inactive, H69AR growth 86K inactive and HUVEC inhibit inactive.
`CCCCCCCCNC(C)C(O)c1ccc(SC(C)C)cc1` (stereo not drawn) gave Fibroblast inh 4.0, HCT116 PTEN-null 1.3, HCT116 bCat-KO 1.6, H69AR growth 86K 1.7 and HUVEC inhibit 2.6.
`Cc1ccc(NC(=O)/C=C/c2ccc([N+](=O)[O-])s2)cc1` gave HCT116 PTEN-null inactive and HCT116 bCat-KO inactive.
Cc1nn(-c2ccccc2)c(Cl)c1C1C(C#N)=C(N)OC2=C1C(=O)CC(C)(C)C2 (stereo not drawn) was read as Fibroblast inh inactive, HCT116 PTEN-null inactive, HCT116 bCat-KO inactive, PTK2B oligo ant inactive, H69AR growth 86K 8.8 and HUVEC inhibit inactive.
For Cc1ccc(C)c(N2CCN(C(=O)C(Cc3ccccc3)n3cccc3)CC2)c1 (stereo not drawn) the results were Fibroblast inh inactive, HCT116 PTEN-null inactive, HCT116 bCat-KO inactive, H69AR growth 86K 22 and HUVEC inhibit inactive.
For COc1ccc(NC(=O)/C(C#N)=C\c2cc(C)n(-c3ccc(Oc4ccc([N+](=O)[O-])cn4)cc3)c2C)cc1 the results were Fibroblast inh inactive, HCT116 PTEN-null inactive, HCT116 bCat-KO inactive, PTK2B oligo ant inactive, H69AR growth 86K 33 and HUVEC inhibit inactive.
Screening CCCc1nc(SCC(=O)Nc2ccccc2)c2c(=O)n(C)c(=O)n(C)c2n1 returned Fibroblast inh inactive, HCT116 PTEN-null inactive, HCT116 bCat-KO inactive, H69AR growth 86K inactive and HUVEC inhibit inactive.
`CCOC(=O)c1cn(-c2ccccc2)nc1-c1cccnc1` gave Fibroblast inh inactive, HCT116 PTEN-null inactive, HCT116 bCat-KO inactive, PTK2B oligo ant inactive, H69AR growth 86K inactive and HUVEC inhibit inactive.
Screening CCCCCCC(=O)N(O)C1CC(=O)N(c2ccc(Br)cc2)C1=O (stereo not drawn) returned Fibroblast inh inactive, HCT116 PTEN-null inactive, HCT116 bCat-KO inactive, PTK2B oligo ant inactive, H69AR growth 86K 32.8 and HUVEC inhibit inactive.
For CCn1c(=O)cc(SCC(=O)Nc2ccc(Cl)cc2)c2ccccc21 the results were Fibroblast inh inactive, HCT116 PTEN-null inactive, HCT116 bCat-KO inactive, PTK2B oligo ant inactive, H69AR growth 86K 16.5 and HUVEC inhibit inactive.
Cc1cc(C)nc(SCc2ccc(C(=O)N/N=C/C3CCCCC3)cc2)n1 was read as HCT116 PTEN-null inactive and HCT116 bCat-KO inactive.
`O=C(CCCCCC(=O)N(CCO)CCO)N(CCO)CCO` gave Fibroblast inh inactive, HCT116 PTEN-null inactive, HCT116 bCat-KO inactive, PTK2B oligo ant inactive, H69AR growth 86K 26 and HUVEC inhibit inactive.
`O=C(Nc1nc(-c2ccccn2)cs1)C1COc2ccccc2O1` (stereo not drawn) gave Fibroblast inh 43.7, HCT116 PTEN-null inactive, HCT116 bCat-KO inactive, H69AR growth 86K inactive and HUVEC inhibit inactive.
`CC(C)=NN/C(N)=N/C(=S)Nc1ccc(C)cc1` gave HCT116 PTEN-null inactive, HCT116 bCat-KO inactive and PTK2B oligo ant inactive.
`CCCS(=O)(=O)N1CCN(Cc2ccc3c(c2)c2ccccc2n3CC)CC1` gave HCT116 PTEN-null inactive and HCT116 bCat-KO inactive.
O=S(=O)(CCSc1ccccn1)c1nc2ccccc2s1 was read as Fibroblast inh 43, HCT116 PTEN-null inactive, HCT116 bCat-KO inactive, PTK2B oligo ant inactive, H69AR growth 86K 1.9 and HUVEC inhibit inactive.
Screening CC1=NN(c2ccccc2)C(=O)C1(C)[N+](=O)[O-] (stereo not drawn) returned HCT116 PTEN-null inactive and HCT116 bCat-KO inactive.
`CCc1c(C)nc(Nc2nc(C)c3cc(OC)ccc3n2)[nH]c1=O` gave Fibroblast inh inactive, HCT116 PTEN-null inactive, HCT116 bCat-KO inactive, PTK2B oligo ant inactive, H69AR growth 86K 28 and HUVEC inhibit inactive.

Screening results (PubChem)
